# Experimental data from ChEMBL document CHEMBL1145213, “Lipopolysaccharide sequestrants: structural correlates of activity and toxicity in novel acylhomospermines” (J Med Chem, 2005).
# System: Mus musculus
# Test: Protection of LPS-induced lethality in mice was determined after administration of 50 ug and activity expressed as dead/total (5/5)
# Type: functional
# Conditions: not given
row,Compound,Dead
1,CCCCCCCCC(=O)NCCCNCCCNCCCCNCCCNCCCNC(=O)CCCCCCCC,5

# Molecular target: Lipopolysaccharide (LPS)
# Test: Dissociation constant against lipopolysaccharide
# Conditions: not given
# How it was run: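 Isothermal titration calorimetry at 37 °C in 50 mM Tris pH 7.4, ligand and LPS in the same buffer. E. coli O111:B4 LPS was titrated in 35 injections at 360 s intervals into the cell holding the acylhomospermine, with stirring at 310 rpm. Controls injected LPS into buffer. KD was obtained from fitting the binding isotherm.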
row,Compound,Kd [µM]
1,CCCCCCCCCCCCCCCCC(=O)NCCCNCCCNCCCCNCCCN,1.21

# System: Mus musculus
# Test: Protection of LPS-induced lethality in mice sensitized by D-galactosamine was determined after 200 ug administered ip at -4 hour and activity expressed as dead/total (1/5)
# Type: functional
# Conditions: not given
row,Compound,Dead
1,CCCCCCCCCCCCCCCCC(=O)NCCCNCCCNCCCCNCCCN,1

# System: Mus musculus
# Test: Protection of LPS-induced lethality in mice sensitized by D-galactosamine was determined after 200 ug administered ip at 2 hour and activity expressed as dead/total (4/5)
# Type: functional
# Conditions: not given
row,Compound,Dead
1,CCCCCCCCCCCCCCCCC(=O)NCCCNCCCNCCCCNCCCN,4

# System: Lipopolysaccharide (LPS)
# Test: Effective dose required for binding to lipopolysaccharide using Fluorescence Displacement Assay
# Conditions: not given
# How it was run: (§1)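 BODIPY-TR-cadaverine displacement from LPS. Compounds from 5 mM DMSO stocks were serially diluted two-fold in 50 mM Tris pH 7.4 down to 0.596 nM final. An LPS/probe mixture was added and end-point fluorescence was read at 620 nm; probe de-quenching reports binding. ED50 was computed from displacement curves, with polymyxin B as the reference on every plate.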
row,Compound,ED50 [µM]
1,CCCCCCCCCCCCCCCCCCC(=O)NCCCNCCCNCCCCNCCCN,2.44
2,CCCCCCCCC(=O)NCCCNCCCNCCCCNCCCNCCCNC(=O)CCCCCCCC,0.33
3,CCCCCCCCCCCC(=O)NCCCNCCCNCCCCNCCCNCCCNC(=O)CCCCCCCCCCC,6.87
4,CCCCCCCCCCCCCCC(=O)NCCCNCCCNCCCCNCCCNCCCNC(=O)CCCCCCCCCCCCCC,8.67
5,CCCCCCCCC(=O)NCCCNCCCNCCCCNCCCN,0.92
6,CCCCCCCCCCCCCCCCC(=O)NCCCNCCCNCCCCNCCCN,1.37
7,POLYMYXIN B,1.2

# Results, then the compound that gave them:
row,ED50 [µM],Compound
1,1.35,CCCCCCCCCCCCCCC(=O)NCCCNCCCNCCCCNCCCN
2,0.76,CCCCCCCCCC(=O)NCCCNCCCNCCCCNCCCNCCCNC(=O)CCCCCCCCC
3,66.7,CCCCCCCCCCCCCCCCCCC(=O)NCCCNCCCNCCCCNCCCNCCCNC(=O)CCCCCCCCCCCCCCCCCC
4,52.5,CCCCCCCCCCCCCCCCC(=O)NCCCNCCCNCCCCNCCCNCCCNC(=O)CCCCCCCCCCCCCCCC
5,1.08,CCCCCCCCCC(=O)NCCCNCCCNCCCCNCCCN
6,107,CC(=O)NCCCNCCCNCCCCNCCCN

# System: Mus musculus
# Test: Protection of LPS-induced lethality in mice sensitized by D-galactosamine was determined after 200 ug administered ip at -6 hour and activity expressed as dead/total (1/5)
# Type: functional
# Conditions: not given
row,Compound,Dead
1,CCCCCCCCCCCCCCCCC(=O)NCCCNCCCNCCCCNCCCN,1

# System: Mus musculus
# Test: Protection of LPS-induced lethality in mice was determined after administration of 50 ug and activity expressed as dead/total (2/5)
# Type: functional
# Conditions: not given
row,Compound,Dead
1,CCCCCCCCCCCCCCCCC(=O)NCCCNCCCNCCCCNCCCN,2

# Organism: Homo sapiens
# Test: Inhibitory concentration required to inhibit LPS-induced TNF-alpha production in ex vivo human whole blood assay
# Type: functional, organism-based
# Conditions: not given
# How it was run: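 Fresh EDTA-anticoagulated whole blood from healthy volunteers was mixed with an equal volume of 20 ng/ml E. coli O111:B4 LPS plus graded compound concentrations diluted in saline and incubated for 4 h. TNF-α was quantified by a multiplexed flow-cytometric cytokine bead array against recombinant cytokine standards. IC50 was derived from dose-response.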
row,Compound,IC50 [µM]
1,CCCCCCCCCCCCCCCCCCC(=O)NCCCNCCCNCCCCNCCCN,2.31
2,CCCCCCCCC(=O)NCCCNCCCNCCCCNCCCNCCCNC(=O)CCCCCCCC,4.88
3,CCCCCCCCCCCC(=O)NCCCNCCCNCCCCNCCCNCCCNC(=O)CCCCCCCCCCC,9.19
4,CCCCCCCCCCCCCCC(=O)NCCCNCCCNCCCCNCCCNCCCNC(=O)CCCCCCCCCCCCCC,63.1
5,CCCCCCCCC(=O)NCCCNCCCNCCCCNCCCN,31.1
6,CCCCCCCCCCCCCCCCC(=O)NCCCNCCCNCCCCNCCCN,1.91

# More lines, now with the values ahead:
row,IC50 [µM],Compound
1,2.27,CCCCCCCCCCCCCCC(=O)NCCCNCCCNCCCCNCCCN
2,10,CCCCCCCCCC(=O)NCCCNCCCNCCCCNCCCNCCCNC(=O)CCCCCCCCC
3,120,CCCCCCCCCCCCCCCCCCC(=O)NCCCNCCCNCCCCNCCCNCCCNC(=O)CCCCCCCCCCCCCCCCCC
4,37.1,CCCCCCCCCCCCCCCCC(=O)NCCCNCCCNCCCCNCCCNCCCNC(=O)CCCCCCCCCCCCCCCC
5,16.5,CCCCCCCCCC(=O)NCCCNCCCNCCCCNCCCN
6,36.6,CC(=O)NCCCNCCCNCCCCNCCCN

# System: Mus musculus
# Test: Protection of LPS-induced lethality in mice was determined after administration of 100 ug and activity expressed as dead/total (4/5)
# Type: functional
# Conditions: not given
row,Compound,Dead
1,CCCCCCCCC(=O)NCCCNCCCNCCCCNCCCNCCCNC(=O)CCCCCCCC,4

# System: Lipopolysaccharide (LPS)
# Test: Effective dose required for binding to lipopolysaccharide using Fluorescence Displacement Assay; Range is ~1-2 uM
# Conditions: not given
# How it was run: as §1
row,Compound,ED50 [µM]
1,CCCCCCCCCCCCCCC(=O)NCCCN(CCCN(CCCCN(CCCNC(=O)OC(C)(C)C)C(=O)OC(C)(C)C)C(=O)OC(C)(C)C)C(=O)OC(C)(C)C,< 2
2,CCCCCCCCCCCCCCCCCCC(=O)NCCCN(CCCN(CCCCN(CCCNC(=O)OC(C)(C)C)C(=O)OC(C)(C)C)C(=O)OC(C)(C)C)C(=O)OC(C)(C)C,< 2
3,CC(C)(C)OC(=O)NCCCN(CCCCN(CCCN(CCCN)C(=O)OC(C)(C)C)C(=O)OC(C)(C)C)C(=O)OC(C)(C)C,< 2
4,CCCCCCCCCCCCCCCCC(=O)NCCCN(CCCN(CCCCN(CCCNC(=O)OC(C)(C)C)C(=O)OC(C)(C)C)C(=O)OC(C)(C)C)C(=O)OC(C)(C)C,< 2
5,CCCCCCCCCC(=O)NCCCN(CCCN(CCCCN(CCCNC(=O)OC(C)(C)C)C(=O)OC(C)(C)C)C(=O)OC(C)(C)C)C(=O)OC(C)(C)C,< 2

# Now from value to compound:
row,ED50 [µM],Compound
1,< 2,CC(=O)NCCCN(CCCN(CCCCN(CCCNC(=O)OC(C)(C)C)C(=O)OC(C)(C)C)C(=O)OC(C)(C)C)C(=O)OC(C)(C)C
2,< 2,CCCCCCCCC(=O)NCCCN(CCCN(CCCCN(CCCNC(=O)OC(C)(C)C)C(=O)OC(C)(C)C)C(=O)OC(C)(C)C)C(=O)OC(C)(C)C
3,< 2,NCCCNCCCCNCCCN

# System: Mus musculus
# Test: Protection of LPS-induced lethality in mice was determined after administration of 500 ug and activity expressed as dead/total (4/5)
# Type: functional
# Conditions: not given
row,Compound,Dead
1,CCCCCCCCCCCC(=O)NCCCNCCCNCCCCNCCCNCCCNC(=O)CCCCCCCCCCC,4

# System: Mus musculus
# Test: Protection of LPS-induced lethality in mice sensitized by D-galactosamine was determined after 200 ug administered ip at 0 hour and activity expressed as dead/total (0/5)
# Type: functional
# Conditions: not given
row,Compound,Dead
1,CCCCCCCCCCCCCCCCC(=O)NCCCNCCCNCCCCNCCCN,0

# System: Mus musculus
# Test: Protection of LPS-induced lethality in mice was determined after administration of 200 ug and activity expressed as dead/total (1/5)
# Type: functional
# Conditions: not given
row,Compound,Dead
1,CCCCCCCCC(=O)NCCCNCCCNCCCCNCCCNCCCNC(=O)CCCCCCCC,1
2,CCCCCCCCCCCC(=O)NCCCNCCCNCCCCNCCCNCCCNC(=O)CCCCCCCCCCC,1

# System: Mus musculus
# Test: Protection of LPS-induced lethality in mice sensitized by D-galactosamine was determined after 200 ug administered ip at -2 hour and activity expressed as dead/total (0/5)
# Type: functional
# Conditions: not given
row,Compound,Dead
1,CCCCCCCCCCCCCCCCC(=O)NCCCNCCCNCCCCNCCCN,0

# System: Mus musculus
# Test: Protection of LPS-induced lethality in mice was determined after administration of 100 ug and activity expressed as dead/total (2/5)
# Type: functional
# Conditions: not given
row,Compound,Dead
1,CCCCCCCCCCCC(=O)NCCCNCCCNCCCCNCCCNCCCNC(=O)CCCCCCCCCCC,2

# System: Mus musculus
# Test: Protection of LPS-induced lethality in mice was determined after administration of 200 ug and activity expressed as dead/total (0/5)
# Type: functional
# Conditions: not given
row,Compound,Dead
1,CCCCCCCCCCCCCCCCC(=O)NCCCNCCCNCCCCNCCCN,0

# System: Mus musculus
# Test: Protection of LPS-induced lethality in mice was determined after administration of 50 ug and activity expressed as dead/total (4/5)
# Type: functional
# Conditions: not given
row,Compound,Dead
1,CCCCCCCCCCCC(=O)NCCCNCCCNCCCCNCCCNCCCNC(=O)CCCCCCCCCCC,4

# System: Mus musculus
# Test: Protection of LPS-induced lethality in mice was determined after administration of 100 ug and activity expressed as dead/total (0/5)
# Type: functional
# Conditions: not given
row,Compound,Dead
1,CCCCCCCCCCCCCCCCC(=O)NCCCNCCCNCCCCNCCCN,0

# System: Mus musculus
# Test: Protection of LPS-induced lethality in mice sensitized by D-galactosamine was determined after 200 ug administered ip at 1 hour and activity expressed as dead/total (5/5)
# Type: functional
# Conditions: not given
row,Compound,Dead
1,CCCCCCCCCCCCCCCCC(=O)NCCCNCCCNCCCCNCCCN,5

# System: Mus musculus
# Test: Protection of LPS-induced lethality in mice was determined after administration of 10 ug and activity expressed as dead/total (5/5)
# Type: functional
# Conditions: not given
row,Compound,Dead
1,CCCCCCCCC(=O)NCCCNCCCNCCCCNCCCNCCCNC(=O)CCCCCCCC,5
2,CCCCCCCCCCCCCCCCC(=O)NCCCNCCCNCCCCNCCCN,5

# System: Mus musculus
# Test: Protection of LPS-induced lethality in mice was determined after administration of 0 ug and activity expressed as dead/total (5/5)
# Type: functional
# Conditions: not given
row,Compound,Dead
1,CCCCCCCCC(=O)NCCCNCCCNCCCCNCCCNCCCNC(=O)CCCCCCCC,5
2,CCCCCCCCCCCC(=O)NCCCNCCCNCCCCNCCCNCCCNC(=O)CCCCCCCCCCC,5
3,CCCCCCCCCCCCCCCCC(=O)NCCCNCCCNCCCCNCCCN,5

# System: not listed separately
# Test: In vitro inhibitory concentration required to inhibit LPS-induced nitric oxide production in J774A.1 cells
# Type: functional, cell-based
# Conditions: Mus musculus, J774.A1
# How it was run: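 Murine J774A.1 macrophages were plated at ~10^5/ml and stimulated with 10 ng/ml LPS. Serially diluted compounds were added at the same time, with polymyxin B as reference, and cells were incubated for 16 h. Nitrite in the supernatant was measured by Griess reaction (15 min, room temperature, dark; A535) against a sodium nitrite standard curve. IC50 was taken from dose-response. Viability was checked in parallel by XTT.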
row,Compound,IC50 [µM]
1,CCCCCCCCCCCCCCCCCCC(=O)NCCCNCCCNCCCCNCCCN,4.35
2,CCCCCCCCC(=O)NCCCNCCCNCCCCNCCCNCCCNC(=O)CCCCCCCC,2.05
3,CCCCCCCCCCCC(=O)NCCCNCCCNCCCCNCCCNCCCNC(=O)CCCCCCCCCCC,1.44
4,CCCCCCCCCCCCCCC(=O)NCCCNCCCNCCCCNCCCNCCCNC(=O)CCCCCCCCCCCCCC,10.1
5,CCCCCCCCC(=O)NCCCNCCCNCCCCNCCCN,52.5
6,CCCCCCCCCCCCCCCCC(=O)NCCCNCCCNCCCCNCCCN,4.22

# Next, values leading:
row,IC50 [µM],Compound
1,3.69,CCCCCCCCCCCCCCC(=O)NCCCNCCCNCCCCNCCCN
2,1.47,CCCCCCCCCC(=O)NCCCNCCCNCCCCNCCCNCCCNC(=O)CCCCCCCCC
3,13.9,CCCCCCCCCCCCCCCCCCC(=O)NCCCNCCCNCCCCNCCCNCCCNC(=O)CCCCCCCCCCCCCCCCCC
4,14.2,CCCCCCCCCCCCCCCCC(=O)NCCCNCCCNCCCCNCCCNCCCNC(=O)CCCCCCCCCCCCCCCC
5,23.5,CCCCCCCCCC(=O)NCCCNCCCNCCCCNCCCN
6,171,CC(=O)NCCCNCCCNCCCCNCCCN
